Reference: ChEMBL document CHEMBL1152606, “Thienylhalomethylketones: Irreversible glycogen synthase kinase 3 inhibitors as useful pharmacological tools” (Bioorg Med Chem, 2009)
Activity calls are given as the source filed them. The calls are words filed in the database; no cut-off is given here.

Tests used:
[1] = target: T1, Alpha-2A adrenergic receptor (Rattus norvegicus) (UniProt P22909); assay: Displacement of [3H]RX821002 from alpha2 adrenoceptor in rat cerebral cortex at 10 uM; format: tissue-based
T1 sequence (whole entry): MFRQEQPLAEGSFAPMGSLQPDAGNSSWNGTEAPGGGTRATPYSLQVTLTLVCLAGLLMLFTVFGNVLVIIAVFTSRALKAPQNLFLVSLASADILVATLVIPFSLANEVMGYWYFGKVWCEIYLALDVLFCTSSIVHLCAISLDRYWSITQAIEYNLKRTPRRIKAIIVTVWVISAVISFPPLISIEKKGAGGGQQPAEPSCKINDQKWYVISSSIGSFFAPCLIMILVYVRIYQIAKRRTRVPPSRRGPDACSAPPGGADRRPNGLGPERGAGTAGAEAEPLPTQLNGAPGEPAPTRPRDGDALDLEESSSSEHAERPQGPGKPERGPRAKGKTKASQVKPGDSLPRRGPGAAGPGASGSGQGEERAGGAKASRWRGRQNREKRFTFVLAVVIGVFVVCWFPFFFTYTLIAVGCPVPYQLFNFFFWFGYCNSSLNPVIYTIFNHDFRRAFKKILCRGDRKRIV
Method in brief: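 Rat cerebral cortex source; [3H]RX 821002 ligand at 0.5 nM; yohimbine as reference compound; non-selective alpha-2 site.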

[2] = Displacement of [3H]QNB from muscarinic receptor at 10 uM
[3] = organism: Rattus norvegicus; assay: Inhibition of rat CAM2 at 10 uM by liquid scintillation counting in presence of [33gammaP]ATP
Method in brief: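 CaM kinase II from rat brain; [γ33-P]ATP plus autocamtide-2 (5 µM); staurosporine reference; labelled autocamtide-2 counted by liquid scintillation; compounds at 10 µM.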

[4] = target: D(2) dopamine receptor (Homo sapiens) (UniProt P14416); assay: Displacement of [3H]spiperone from human recombinant dopamine D2 receptor expressed in CHO cells at 10 uM; format: cell-based
Method in brief: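 Human recombinant D2 receptor expressed in CHO cells; [3H]spiperone ligand at 0.3 nM; (+)-buctaclamol as reference compound.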

[5] = target: D(3) dopamine receptor (Homo sapiens) (UniProt P35462); assay: Displacement of [3H]spiperone from human recombinant dopamine D3 receptor expressed in CHO cells at 10 uM; format: cell-based
Method in brief: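 Human recombinant D3 receptor from CHO cells; [3H]spiperone 0.3 nM as ligand; (+)-buctaclamol reference compound.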

[6] = target: Epidermal growth factor receptor (Homo sapiens) (UniProt P00533); assay: Inhibition of EGFR in human A431 at 10 uM by liquid scintillation counting in presence of [33gammaP]ATP
Method in brief: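 EGFR kinase from A-431 cells; substrate [γ33-P]ATP plus poly GAT (0.48 mg/mL); PD 153035 reference; product measured by liquid scintillation; compounds at 10 µM.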

[7] = target: Insulin receptor (Homo sapiens) (UniProt P06213); assay: Inhibition of human recombinant IR at 10 uM by liquid scintillation counting in presence of [33gammaP]ATP
Method in brief: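 Human recombinant insulin receptor kinase; [γ33-P]ATP plus poly GT (0.03 mg/mL); staurosporine reference; liquid scintillation detection; 10 µM compound.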

[8] = target: Tyrosine-protein kinase ABL1 (Mus musculus) (UniProt P00520); assay: Inhibition of mouse recombinant Abl expressed in Escherichia coli at 10 uM by fluorescence polarization
[9] = system: 5-HT (non-selective) serotonin receptor (Rattus norvegicus); assay: Inhibition of [3H]serotonine binding to non-selective 5-HT serotoninergic receptor in rat cerebral cortex at 10 uM
[10] = organism: Rattus norvegicus; assay: Displacement of [3H]cystisine from alpha-BGTX sensitive nicotinic acetylcholine receptor in rat cerebral cortex; format: tissue-based; parameters: concentration or dose not given beside the values; conditions: concentration not given here
[11] = target: T2, Glycogen synthase kinase-3 beta (Homo sapiens, UniProt P49841); assay: Irreversible inhibition of GSK3-beta mediated phosphorylation measured after careful washes by liquid scintillation counting
Method in brief: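 His-tagged recombinant GSK-3β immobilised on nickel agarose, incubated 20 min at 37 °C with inhibitor, 15 µM ATP, [γ-32P]ATP and GS-1 in Tris/MgCl2/EGTA/EDTA pH 7.5; gel pelleted, washed three times in Tris-MgCl2 buffer, then reassayed 15 min with fresh ATP/GS-1; P81 filter scintillation; activity relative to identically handled control.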

[12] = target: Glutamate NMDA receptor (Rattus norvegicus) (UniProt P35439+Q00959+Q00960+Q00961+Q62645+Q8VHN2+Q9R1M7); assay: Displacement of [3H]CGP39653 from NMDA receptor in rat cerebral cortex at 10 uM; format: tissue-based
[13] = organism: Rattus norvegicus; assay: Displacement of [3H]cystisine from alpha-BGTX insensitive nicotinic acetylcholine receptor in rat cerebral cortex at 10 uM; format: tissue-based
[14] = organism: Bos taurus; assay: Inhibition of bovine thymus p56LCK at 10 uM by liquid scintillation counting in presence of [33gammaP]ATP
Method in brief: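 p56lck from bovine thymus; [γ33-P]ATP with polyGT (0.5 mg/mL) substrate; staurosporine reference; liquid scintillation read-out; compounds tested at 10 µM.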

[15] = target: Dual specificity mitogen-activated protein kinase kinase 1 (Oryctolagus cuniculus) (UniProt P29678); assay: Inhibition of rabbit recombinant MEK1 expressed in Escherichia coli at 10 uM by liquid scintillation counting in presence of [33gammaP]ATP
Method in brief: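 Rabbit recombinant MEK1 from E. coli; ATP plus unactivated MAP kinase (0.01 mg/mL) as substrate; staurosporine reference; liquid scintillation detection; 10 µM.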

[16] = target: Proto-oncogene tyrosine-protein kinase Src (Homo sapiens) (UniProt P12931); assay: Inhibition of Src at 10 uM
[17] = organism: Rattus norvegicus; assay: Displacement of [3H]AMPA from AMPA receptor in rat cerebral cortex at 10 uM; format: tissue-based
[18] = organism: Rattus norvegicus; assay: Inhibition of rat recombinant MAPK at 10 uM by liquid scintillation counting in presence of [33gammaP]ATP
Method in brief: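 Rat recombinant ERK42 MAP kinase expressed in E. coli; [γ33-P]ATP with MBP (0.5 mg/mL); staurosporine reference; liquid scintillation read-out; 10 µM compound.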

[19] = target: T2, Glycogen synthase kinase-3 beta; assay: Noncompetitive inhibition of GSK3-beta by double-reciprocal plotting in presence of increasing ATP
Method in brief: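 Lineweaver-Burk analysis with ATP varied 6.5–100 µM and inhibitor 1–2 µM, GS-1 fixed at 15 µM; 20 min [γ-32P] incorporation into GS-1, V as pmol phosphate/20 min.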

[20] = system: N2a; assay: Induction of neurite growth in mouse Neuro2a cells at 0.2 uM after 16 hrs by phase-contrast photography; format: functional, cell-based
Method in brief: (§1)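 Neuro2A mouse neuroblastoma cells grown in DMEM with 10% heat-inactivated FCS, 2 mM glutamine and antibiotics; compounds added in serum-containing medium for 16 h; control received DMSO; neurite/cytoplasmic extensions scored by phase-contrast photography.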

[21] = target: T2, Glycogen synthase kinase-3 beta; assay: Noncompetitive inhibition of GSK3-beta by double-reciprocal plotting in presence of 15 uM ATP
Method in brief: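 Double-reciprocal kinetics: GS-1 varied 6.5–100 µM with inhibitor 1–2 µM at fixed 15 µM ATP; [γ-32P] filter assay, V as pmol phosphate/20 min; each point mean of three experiments.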

[22] = target: Glycogen synthase kinase-3 beta (Mus musculus) (UniProt Q9WV60); assay: Inhibition of GSK-3-beta-mediated tau phosphorylation in mouse granule cerebellar neurons cells after 16 hrs by Western blot
Method in brief: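 Cerebellar granule neurons from P6 mice, plated on poly-L-lysine and grown 48 h in serum-free neurobasal/B-27 with 12.5 mM KCl; compounds 0.5–25 µM; LiCl 10 mM positive control with excess myo-inositol; lysates blotted with PHF-1 and Tau-1, normalised to β-actin, densitometry; mean of three experiments, control = 100 r.u.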

[23] = system: N2a; assay: Induction of neurite growth in mouse Neuro2a cells at 2 uM after 16 hrs by phase-contrast photography; format: functional, cell-based; method in brief: as §1

D(3) dopamine receptor (Homo sapiens), sequence (P35462 whole entry): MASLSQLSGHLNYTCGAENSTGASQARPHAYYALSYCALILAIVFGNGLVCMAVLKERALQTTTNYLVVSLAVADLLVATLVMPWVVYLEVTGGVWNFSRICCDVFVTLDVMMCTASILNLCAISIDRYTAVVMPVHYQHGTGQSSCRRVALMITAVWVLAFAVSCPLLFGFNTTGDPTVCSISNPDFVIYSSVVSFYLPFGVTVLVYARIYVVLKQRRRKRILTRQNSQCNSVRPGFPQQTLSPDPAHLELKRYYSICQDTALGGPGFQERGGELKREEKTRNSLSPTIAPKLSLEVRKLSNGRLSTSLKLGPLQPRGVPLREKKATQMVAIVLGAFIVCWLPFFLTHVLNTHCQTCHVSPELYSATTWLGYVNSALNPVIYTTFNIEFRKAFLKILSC
Tyrosine-protein kinase ABL1 (Mus musculus), sequence (P00520 whole entry): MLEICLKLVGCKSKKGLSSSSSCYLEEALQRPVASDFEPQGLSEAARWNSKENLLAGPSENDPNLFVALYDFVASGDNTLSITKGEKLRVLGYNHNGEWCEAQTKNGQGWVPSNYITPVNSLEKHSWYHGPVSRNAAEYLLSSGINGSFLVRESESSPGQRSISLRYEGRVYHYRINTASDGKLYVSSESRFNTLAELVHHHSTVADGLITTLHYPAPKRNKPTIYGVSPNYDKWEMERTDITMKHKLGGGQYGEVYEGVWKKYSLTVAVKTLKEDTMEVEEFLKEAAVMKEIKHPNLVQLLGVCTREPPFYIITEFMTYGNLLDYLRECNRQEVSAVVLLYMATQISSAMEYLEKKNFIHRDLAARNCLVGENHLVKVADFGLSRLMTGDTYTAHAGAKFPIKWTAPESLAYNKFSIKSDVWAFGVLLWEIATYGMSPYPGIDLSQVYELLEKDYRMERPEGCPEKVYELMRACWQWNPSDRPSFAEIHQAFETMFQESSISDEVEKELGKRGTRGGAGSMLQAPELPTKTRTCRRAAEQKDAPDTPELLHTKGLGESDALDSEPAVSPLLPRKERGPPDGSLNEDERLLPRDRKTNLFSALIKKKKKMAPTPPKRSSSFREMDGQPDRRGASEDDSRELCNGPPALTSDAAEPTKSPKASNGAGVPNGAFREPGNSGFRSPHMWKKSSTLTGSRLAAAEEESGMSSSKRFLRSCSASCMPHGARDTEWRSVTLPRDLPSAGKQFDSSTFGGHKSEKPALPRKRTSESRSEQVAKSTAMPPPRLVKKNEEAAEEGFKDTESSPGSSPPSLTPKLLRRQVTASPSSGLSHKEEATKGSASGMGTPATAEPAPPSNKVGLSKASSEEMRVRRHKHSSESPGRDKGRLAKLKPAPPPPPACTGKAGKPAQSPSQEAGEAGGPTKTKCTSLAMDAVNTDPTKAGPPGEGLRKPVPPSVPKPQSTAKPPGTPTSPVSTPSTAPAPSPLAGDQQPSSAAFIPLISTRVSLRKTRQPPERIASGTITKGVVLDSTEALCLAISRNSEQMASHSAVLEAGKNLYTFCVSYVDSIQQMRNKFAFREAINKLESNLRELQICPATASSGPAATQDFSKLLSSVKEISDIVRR
Dual specificity mitogen-activated protein kinase kinase 1 (Oryctolagus cuniculus), sequence (P29678 whole entry): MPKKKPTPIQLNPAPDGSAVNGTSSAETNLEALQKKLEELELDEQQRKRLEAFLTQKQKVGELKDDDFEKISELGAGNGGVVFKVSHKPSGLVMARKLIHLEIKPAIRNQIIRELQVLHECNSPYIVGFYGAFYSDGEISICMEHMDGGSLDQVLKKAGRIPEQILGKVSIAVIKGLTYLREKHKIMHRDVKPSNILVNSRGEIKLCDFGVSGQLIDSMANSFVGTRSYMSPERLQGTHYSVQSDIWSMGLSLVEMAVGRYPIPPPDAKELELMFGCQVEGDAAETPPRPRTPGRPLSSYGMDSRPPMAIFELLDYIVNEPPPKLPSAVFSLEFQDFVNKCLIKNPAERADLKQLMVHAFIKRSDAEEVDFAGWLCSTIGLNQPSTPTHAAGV
D(2) dopamine receptor (Homo sapiens), sequence (P14416 whole entry): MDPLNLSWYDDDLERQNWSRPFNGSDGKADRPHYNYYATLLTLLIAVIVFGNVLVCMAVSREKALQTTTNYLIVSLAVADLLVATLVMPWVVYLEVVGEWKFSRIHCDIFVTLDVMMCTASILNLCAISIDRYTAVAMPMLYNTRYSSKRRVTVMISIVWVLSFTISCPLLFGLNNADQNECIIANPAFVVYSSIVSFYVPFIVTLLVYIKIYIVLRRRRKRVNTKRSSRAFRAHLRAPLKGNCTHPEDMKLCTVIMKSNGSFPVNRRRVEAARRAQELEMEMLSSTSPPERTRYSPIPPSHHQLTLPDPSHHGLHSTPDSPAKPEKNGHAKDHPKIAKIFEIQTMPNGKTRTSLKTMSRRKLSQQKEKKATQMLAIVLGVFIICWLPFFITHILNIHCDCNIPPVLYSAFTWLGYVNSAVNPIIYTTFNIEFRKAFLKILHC
T2 sequence (P49841 whole entry, looked up): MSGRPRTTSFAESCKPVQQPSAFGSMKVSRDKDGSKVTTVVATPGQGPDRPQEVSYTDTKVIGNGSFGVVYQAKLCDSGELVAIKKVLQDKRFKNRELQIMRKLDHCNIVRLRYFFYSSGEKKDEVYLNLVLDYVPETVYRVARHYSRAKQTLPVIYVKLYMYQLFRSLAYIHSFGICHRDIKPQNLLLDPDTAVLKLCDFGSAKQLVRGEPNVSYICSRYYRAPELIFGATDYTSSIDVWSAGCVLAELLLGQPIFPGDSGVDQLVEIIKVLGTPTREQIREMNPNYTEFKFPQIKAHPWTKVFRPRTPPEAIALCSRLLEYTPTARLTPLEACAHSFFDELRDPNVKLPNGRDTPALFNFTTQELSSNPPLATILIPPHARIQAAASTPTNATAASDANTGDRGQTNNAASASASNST
Proto-oncogene tyrosine-protein kinase Src (Homo sapiens), sequence (P12931 2-536 limits assumed): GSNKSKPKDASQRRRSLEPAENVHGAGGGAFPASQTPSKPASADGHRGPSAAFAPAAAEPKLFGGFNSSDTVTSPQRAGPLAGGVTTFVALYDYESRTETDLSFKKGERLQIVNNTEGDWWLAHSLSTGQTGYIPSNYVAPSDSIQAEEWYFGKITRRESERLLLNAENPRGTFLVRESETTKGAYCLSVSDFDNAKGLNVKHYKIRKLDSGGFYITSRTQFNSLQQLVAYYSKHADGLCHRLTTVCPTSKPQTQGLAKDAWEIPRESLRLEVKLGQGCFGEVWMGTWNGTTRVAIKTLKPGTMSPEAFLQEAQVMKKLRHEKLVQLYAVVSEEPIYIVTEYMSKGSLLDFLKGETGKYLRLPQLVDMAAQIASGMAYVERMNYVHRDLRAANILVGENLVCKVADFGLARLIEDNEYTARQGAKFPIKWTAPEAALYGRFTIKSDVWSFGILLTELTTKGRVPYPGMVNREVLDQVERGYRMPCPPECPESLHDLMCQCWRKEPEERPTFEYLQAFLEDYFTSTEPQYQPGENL
Insulin receptor (Homo sapiens), sequence (P06213 28-758 limits assumed): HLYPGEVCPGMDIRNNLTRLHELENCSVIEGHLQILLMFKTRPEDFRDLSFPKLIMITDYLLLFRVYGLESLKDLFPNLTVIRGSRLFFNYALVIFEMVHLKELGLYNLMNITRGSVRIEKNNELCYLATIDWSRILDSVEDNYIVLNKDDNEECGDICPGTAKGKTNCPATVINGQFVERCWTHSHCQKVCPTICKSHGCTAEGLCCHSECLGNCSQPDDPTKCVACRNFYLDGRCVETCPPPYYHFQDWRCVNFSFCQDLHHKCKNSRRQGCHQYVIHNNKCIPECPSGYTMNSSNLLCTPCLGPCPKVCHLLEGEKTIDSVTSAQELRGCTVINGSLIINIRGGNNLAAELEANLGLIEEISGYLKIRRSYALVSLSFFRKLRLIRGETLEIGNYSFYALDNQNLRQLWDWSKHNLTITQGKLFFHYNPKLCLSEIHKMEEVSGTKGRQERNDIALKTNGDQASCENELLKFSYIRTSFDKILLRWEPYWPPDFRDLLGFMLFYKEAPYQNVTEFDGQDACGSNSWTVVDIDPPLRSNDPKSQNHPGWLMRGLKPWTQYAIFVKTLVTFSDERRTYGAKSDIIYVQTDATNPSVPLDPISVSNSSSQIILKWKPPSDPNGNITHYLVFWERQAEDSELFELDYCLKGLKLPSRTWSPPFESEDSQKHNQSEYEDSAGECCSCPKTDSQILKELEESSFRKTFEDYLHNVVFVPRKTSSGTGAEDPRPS
Insulin receptor (Homo sapiens), sequence (P06213 763-1382 limits assumed): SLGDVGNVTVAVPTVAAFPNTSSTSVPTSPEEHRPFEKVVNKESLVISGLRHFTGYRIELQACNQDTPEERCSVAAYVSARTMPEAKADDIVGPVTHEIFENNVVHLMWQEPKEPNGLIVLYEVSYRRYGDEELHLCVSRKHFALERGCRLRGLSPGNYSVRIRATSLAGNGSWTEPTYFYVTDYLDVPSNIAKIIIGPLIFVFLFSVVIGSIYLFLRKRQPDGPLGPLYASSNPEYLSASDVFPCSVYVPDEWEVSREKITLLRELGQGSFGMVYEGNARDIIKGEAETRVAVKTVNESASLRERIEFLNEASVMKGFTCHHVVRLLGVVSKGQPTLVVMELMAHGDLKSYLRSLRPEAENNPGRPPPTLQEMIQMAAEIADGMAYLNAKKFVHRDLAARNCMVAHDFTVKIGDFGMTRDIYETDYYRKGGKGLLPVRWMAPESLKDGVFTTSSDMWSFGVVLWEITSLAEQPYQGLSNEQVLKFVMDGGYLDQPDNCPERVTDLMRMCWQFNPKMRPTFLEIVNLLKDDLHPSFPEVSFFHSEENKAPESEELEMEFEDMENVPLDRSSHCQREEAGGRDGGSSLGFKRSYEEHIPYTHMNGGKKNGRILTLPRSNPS
Glycogen synthase kinase-3 beta (Mus musculus), sequence (Q9WV60 whole entry, looked up): as the sequence (P49841 whole entry, looked up) above, with T390P, T392A, A400T, T402A counted along it

| Compound | inhibition [1] [%] | inhibition [2] [%] | inhibition [3] [%] | inhibition [4] [%] | inhibition [5] [%] | inhibition [6] [%] | inhibition [7] [%] | inhibition [8] [%] | inhibition [9] [%] | inhibition [10] [%] | Activity [11] | inhibition [12] [%] | inhibition [13] [%] | inhibition [14] [%] | inhibition [15] [%] | inhibition [16] [%] | inhibition [17] [%] | inhibition [18] [%] | inhibition [19] | inhibition [21] | also measured |
| --- | --- | --- | --- | --- | --- | --- | --- | --- | --- | --- | --- | --- | --- | --- | --- | --- | --- | --- | --- | --- | --- |
| O=C(CCl)c1cc(Br)c(Br)s1 | < 10 | < 10 | < 10 | < 10 | < 10 | < 10 | < 10 | < 10 | < 10 | < 10 | Active | < 10 | < 10 | < 10 | < 10 | 69 | < 10 | < 10 |  |  |  |
| O=C(CCl)c1csc(C(=O)CCl)c1 | 10 | < 10 | 21 | < 10 | < 10 | 16 | 12 | < 10 | < 10 | < 10 |  | < 10 | < 10 | 49 | < 10 | 94 | 25 | < 10 | Active | Active | Activity [20]: Active; Activity [22]: Active |
| O=C(CCl)c1c(Br)sc(Cl)c1Cl | < 10 | < 10 | < 10 | 31 | < 10 | < 10 | < 10 | < 10 | < 10 | < 10 | Active | 13 | < 10 | 33 | < 10 | 26 | < 10 | < 10 | Active | Active | Activity [22]: Active; Activity [23]: Active |
